The values below come from PMC6401406 (Theranostics, 2019).

Read-outs that look alike come from different tables or passages of the source.

The conditions of series [1]: cited from earlier work.
The conditions of series [2]: cited from earlier work. This is another data set of the same source.
The format of series [3] is in vivo, Sprague-Dawley rats. The following applies: for Tmax: male, Sprague-Dawley, rat, iv, 30 mg/kg. In short, it runs like this:
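Male 8-week-old Sprague-Dawley rats were acclimated ≥1 week, fasted 12 h, then given a single i.v. 30 mg kg-1 dose. Lung, liver, kidney, spleen, heart and heparinized plasma were collected at 0, 10, 30, 60, 120 and 240 min. Organs were saline-washed and stored at -80 °C. Sections underwent MALDI MSI with internal-standard correction; homogenates underwent LC-MS/MS. Identity was confirmed by accurate mass and tandem MS. Mean ± SD, three animals.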

For the compound `COc1ccc2cc1Oc1ccc(cc1)C[C@H]1c3cc(c(OC)cc3CCN1C)Oc1c(OC)c(OC)cc3c1[C@H](C2)N(C)CC3` [tetrandrine, Tetrandrine], the Relatively non-toxic dose entry in series [1] was “up to 90 mg kg^-1 body weight”. For the same compound, the “Half-life (t1/2) in blood versus heart” value in series [2] (after i.v. administration) was “generally similar”. Besides, the “Uptake efficiency in spleen versus other tissues” value in series [2] was “higher in spleen than other tissues”. In series [2] (post-dose, spleen), the Tmax in spleen is 4.5 h. Further, the Tmax in series [3] (kidney) was 30 min; in series [3] (liver) it was 120 min; in series [3] (lung), 10 min. Besides, the Distribution within kidney entry in series [3] (rat kidney, 60 min post-dose, 3D MALDI imaging) was “mainly distributed in the cortex of kidney”.

As for demethylated tetrandrine, the “Time of maximum concentration of demethylated metabolite in liver” value in series [3] (rat liver after i.v. tetrandrine 30 mg kg^-1) stood at 4 h. For the same compound, the “Detection of metabolite in liver tissue” value in series [3] (rat liver after i.v. tetrandrine, MALDI MSI, accurate mass and tandem MS) was “detected”.
